Measured values taken from ChEMBL document CHEMBL4138073, “Synthesis and biological evaluation of 8-hydroxy-2,7-naphthyridin-2-ium salts as novel inhibitors of acetylcholinesterase (AChE) and butyrylcholinesterase (BChE)” (Medchemcomm, 2017).
The source made the active and inactive calls. No cut-off for these calls is given here.

What was measured:
[1] = biological target: Cholinesterase (Equus caballus) (UniProt P81908); experiment: Inhibition of horse serum BChE at 10 uM using butyrylthiocholine chloride substrate by spectrophotometry based Ellman's assay
Sequence of Cholinesterase (Equus caballus) (P81908 whole entry): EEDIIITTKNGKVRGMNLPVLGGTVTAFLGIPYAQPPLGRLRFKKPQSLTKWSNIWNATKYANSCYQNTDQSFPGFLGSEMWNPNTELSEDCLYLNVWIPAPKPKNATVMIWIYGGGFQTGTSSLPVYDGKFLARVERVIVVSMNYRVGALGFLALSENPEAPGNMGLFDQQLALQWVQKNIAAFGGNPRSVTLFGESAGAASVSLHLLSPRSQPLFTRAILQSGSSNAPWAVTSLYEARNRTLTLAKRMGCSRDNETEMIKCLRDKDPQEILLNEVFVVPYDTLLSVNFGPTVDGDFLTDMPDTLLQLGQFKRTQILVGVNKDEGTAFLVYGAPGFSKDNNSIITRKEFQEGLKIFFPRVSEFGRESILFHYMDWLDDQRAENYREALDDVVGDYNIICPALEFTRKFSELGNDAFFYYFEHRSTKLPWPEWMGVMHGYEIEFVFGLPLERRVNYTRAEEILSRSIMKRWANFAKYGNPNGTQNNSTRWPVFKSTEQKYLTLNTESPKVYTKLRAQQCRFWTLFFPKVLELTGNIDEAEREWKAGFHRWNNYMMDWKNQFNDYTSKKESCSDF
Procedure, shortened: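 Ellman kinetic assay in microplates: equine serum BChE (final 0.350 U/ml) added last to start reaction; butyrylthiocholine chloride pseudo-substrate with DTNB; absorbance at 412 nm; 25 °C (room temperature). Tris-HCl 50 mM pH 8 buffer with DMSO ≤0.05% final. Compound absorbance read before enzyme addition as blank. Physostigmine 10 µM final as positive control. Primary screen at 10 µM.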

Cholinesterase = Cholinesterase (Equus caballus, UniProt P81908); experiment: Inhibition of horse serum BChE at using butyrylthiocholine chloride substrate by spectrophotometry based Ellman's assay
Sequence of Cholinesterase (P81908 whole entry): as above

Acetylcholinesterase = Acetylcholinesterase (Electrophorus electricus, UniProt O42275); experiment: Inhibition of electric eel AChE at using acetylthiocholine iodide substrate by spectrophotometry based Ellman's assay
Sequence of Acetylcholinesterase (O42275 whole entry): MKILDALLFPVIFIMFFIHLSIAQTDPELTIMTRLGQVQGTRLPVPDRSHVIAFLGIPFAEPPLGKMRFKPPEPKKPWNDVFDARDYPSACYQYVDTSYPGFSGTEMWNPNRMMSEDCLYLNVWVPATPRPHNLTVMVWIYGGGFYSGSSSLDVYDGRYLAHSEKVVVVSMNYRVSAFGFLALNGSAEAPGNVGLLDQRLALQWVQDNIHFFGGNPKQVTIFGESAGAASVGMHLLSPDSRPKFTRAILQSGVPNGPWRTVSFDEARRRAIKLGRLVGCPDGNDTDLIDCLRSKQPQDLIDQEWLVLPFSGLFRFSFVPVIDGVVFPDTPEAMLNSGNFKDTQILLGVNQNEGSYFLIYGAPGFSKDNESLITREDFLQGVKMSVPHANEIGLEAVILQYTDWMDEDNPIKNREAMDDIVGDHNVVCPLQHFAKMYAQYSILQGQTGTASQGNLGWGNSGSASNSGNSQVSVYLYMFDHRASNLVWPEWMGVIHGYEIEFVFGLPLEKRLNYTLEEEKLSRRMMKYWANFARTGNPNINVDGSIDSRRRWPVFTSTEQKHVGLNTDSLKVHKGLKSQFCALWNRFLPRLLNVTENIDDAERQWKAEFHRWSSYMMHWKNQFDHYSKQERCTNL

[2] = Dissociation constant, pKa of the compound at 52 uM at pH 2.3 to 12.3 by UV-Vis spectroscopy; format: physicochemical

Row | Structure (SMILES) | inhibition [1] | IC50 (Cholinesterase) | IC50 (Acetylcholinesterase) | pKa at 52 µM [2]
1 | Oc1nc(-c2ccccc2)cc2cc[n+](Cc3ccccc3)cc12 | 76.4% | 4990 nM | 2570 nM | –
2 | CC[n+]1ccc2c3c(nc(O)c2c1)-c1ccccc1C3 | 77.3% | – | 1550 nM | –
3 | C[n+]1ccc2cc(-c3ccccc3)[nH]c(=O)c2c1 | 51.6% | – | – | –
4 | Oc1nc2c(c3cc[n+](Cc4ccccc4)cc13)CCc1ccccc1-2 | inactive | – | – | –
5 | CC[n+]1ccc2cc(-c3ccc4ccccc4c3)nc(O)c2c1 | 59.5% | – | – | –
6 | CC[n+]1ccc2cc(-c3ccccc3)nc(O)c2c1 | 45.9% | – | – | –
7 | CC[n+]1ccc2cc(-c3ccccn3)nc(O)c2c1 | 48.5% | – | – | –
8 | Oc1nc(-c2ccc3ccccc3c2)cc2cc[n+](Cc3ccccc3)cc12 | 97.1% | 2880 nM | 990 nM | –
9 | C[n+]1ccc2cc(-c3ccccc3)nc(O)c2c1 | – | – | – | 8.7
